In ChEMBL document CHEMBL1135929, “Investigation of potential bioisosteric replacements for the carboxyl groups of peptidomimetic inhibitors of protein tyrosine phosphatase 1B: identification of a tetrazole-containing inhibitor with cellular activity” (J Med Chem, 2002) one finds inhibition, Ki and Uptake data, which are given here for 17 molecules.

Assay [1] has as its target T1, Tyrosine-protein phosphatase non-receptor type 1 (Homo sapiens) (UniProt P18031).
T1 sequence (whole entry): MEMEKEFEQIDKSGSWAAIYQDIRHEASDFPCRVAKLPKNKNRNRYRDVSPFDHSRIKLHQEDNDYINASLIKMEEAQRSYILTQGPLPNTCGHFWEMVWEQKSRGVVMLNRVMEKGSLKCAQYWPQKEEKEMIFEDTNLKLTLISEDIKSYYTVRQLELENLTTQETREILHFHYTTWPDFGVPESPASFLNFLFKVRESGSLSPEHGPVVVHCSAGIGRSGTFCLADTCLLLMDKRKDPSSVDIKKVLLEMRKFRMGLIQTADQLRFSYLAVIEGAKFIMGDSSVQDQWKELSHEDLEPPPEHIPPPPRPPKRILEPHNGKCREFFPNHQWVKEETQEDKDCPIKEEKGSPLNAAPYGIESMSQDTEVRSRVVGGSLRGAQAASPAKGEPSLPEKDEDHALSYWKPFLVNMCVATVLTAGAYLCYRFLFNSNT
Kind of assay: Percent inhibition against Protein-tyrosine phosphatase 1B at a 100 uM concentration. Put shortly: (§1)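 PTP1B inhibition was read as pNPP hydrolysis, with compound at a single fixed concentration and activity given as % inhibition. Some entries were measured on PTP1, the rat homologue of PTP1B.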

Assay [2] has as its target Receptor-type tyrosine-protein phosphatase F (Homo sapiens) (UniProt P10586). Kind of assay: Percent inhibition against Protein-tyrosine phosphatase Lar at 100 uM. The method, boiled down:
(§2)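 For specificity screening, recombinant purified LAR and SHP-2 were each tested with compound at 100 µM, reported as % inhibition.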

In assay [3] the target is T1, Tyrosine-protein phosphatase non-receptor type 1 (Homo sapiens). Kind of assay: Percent inhibition against Protein-tyrosine phosphatase 1B at a 10 uM concentration.
The target is the same in assay [4]. Kind of assay: Percent inhibition against Protein-tyrosine phosphatase 1B at a 1 uM concentration.
Assay [5] addresses T2, Tyrosine-protein phosphatase non-receptor type 11 (Homo sapiens) (UniProt Q06124).
T2 sequence (whole entry): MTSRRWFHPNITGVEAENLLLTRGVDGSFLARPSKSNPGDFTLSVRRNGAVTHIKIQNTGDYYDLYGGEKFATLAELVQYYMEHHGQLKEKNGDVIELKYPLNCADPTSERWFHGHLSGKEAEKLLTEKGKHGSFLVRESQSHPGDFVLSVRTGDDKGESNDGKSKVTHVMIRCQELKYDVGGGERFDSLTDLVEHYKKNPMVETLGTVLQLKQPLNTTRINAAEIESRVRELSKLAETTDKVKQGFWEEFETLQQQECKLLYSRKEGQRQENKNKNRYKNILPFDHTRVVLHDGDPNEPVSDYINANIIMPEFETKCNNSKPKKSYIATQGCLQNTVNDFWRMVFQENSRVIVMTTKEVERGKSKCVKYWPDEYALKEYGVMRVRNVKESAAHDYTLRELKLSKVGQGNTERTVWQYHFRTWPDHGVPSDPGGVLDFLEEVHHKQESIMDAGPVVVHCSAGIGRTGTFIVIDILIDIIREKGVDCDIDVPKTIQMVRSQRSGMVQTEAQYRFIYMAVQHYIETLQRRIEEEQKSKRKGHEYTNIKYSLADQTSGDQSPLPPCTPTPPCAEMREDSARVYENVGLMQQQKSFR
Kind of assay: Percent inhibition against Tyrosine phosphatase SHP2 at 100 uM. The method, boiled down: as §2

For assay [6], the target named is Receptor-type tyrosine-protein phosphatase F (Homo sapiens) (UniProt P10586). Description: Percent inhibition of compound against Protein-tyrosine phosphatase Lar at 100 uM. Put shortly: as §2
Assay [7] has as its target Tyrosine-protein phosphatase non-receptor type 11 (SHP-2) (Homo sapiens) (UniProt Q06124). Description: Percent inhibition of compound against Tyrosine phosphatase SHP2 at 100 uM.
The target in assay [8] is T3, Tyrosine-protein phosphatase non-receptor type 1 (Rattus norvegicus) (UniProt P20417).
T3 sequence (whole entry): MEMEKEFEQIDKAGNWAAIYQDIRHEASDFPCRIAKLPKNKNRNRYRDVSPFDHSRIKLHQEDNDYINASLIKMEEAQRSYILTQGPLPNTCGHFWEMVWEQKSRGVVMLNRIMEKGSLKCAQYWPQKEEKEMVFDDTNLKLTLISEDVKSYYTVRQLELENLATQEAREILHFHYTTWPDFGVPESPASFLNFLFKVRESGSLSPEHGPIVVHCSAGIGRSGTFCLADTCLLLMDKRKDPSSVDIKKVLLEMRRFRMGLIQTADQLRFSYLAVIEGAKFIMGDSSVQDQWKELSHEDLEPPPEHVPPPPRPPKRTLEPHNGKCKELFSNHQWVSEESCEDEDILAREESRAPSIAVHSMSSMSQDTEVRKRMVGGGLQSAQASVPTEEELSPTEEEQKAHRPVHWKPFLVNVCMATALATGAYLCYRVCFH
Kind of assay: Percent inhibition of compound against Protein-tyrosine phosphatase 1B at a 100 uM concentration. The method, boiled down:
as §1

Assay [9] addresses T4, Tyrosine-protein phosphatase non-receptor type 1 (Homo sapiens, UniProt P18031).
T4 sequence (P18031 whole entry): T1 sequence (whole entry)
Kind of assay: Inhibition constant of compound against Protein-tyrosine phosphatase 1B.

The species entered for assay [10] is Rattus norvegicus. Kind of assay: Effect on basal uptake without insulin into intact cells (L6 myocytes), to that of control cells. The assay is classed as functional, cell-based.
Assay [11] concerns the target T4, Tyrosine-protein phosphatase non-receptor type 1. Description: Inhibitory constant against Protein-tyrosine phosphatase 1B. Put shortly: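 Competitive inhibition of PTP1B was measured with pNPP as substrate. V vs S data were collected at various inhibitor concentrations, and Ki was computed by the Cornish-Bowden direct linear method.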
The species entered for assay [12] is Rattus norvegicus. Kind of assay: Effect of compound (100 µM) on insulin (10 nM)-stimulated 2-deoxyglucose (2-DOG) uptake into L6 myocytes.

Broadly, the inhibition is the drop in the measured response relative to a control, in per cent. One may read the Ki as the dissociation constant of the complex between target and ligand, obtained from inhibition or displacement.

Chain of Receptor-type tyrosine-protein phosphatase F (Homo sapiens) (P10586 whole entry): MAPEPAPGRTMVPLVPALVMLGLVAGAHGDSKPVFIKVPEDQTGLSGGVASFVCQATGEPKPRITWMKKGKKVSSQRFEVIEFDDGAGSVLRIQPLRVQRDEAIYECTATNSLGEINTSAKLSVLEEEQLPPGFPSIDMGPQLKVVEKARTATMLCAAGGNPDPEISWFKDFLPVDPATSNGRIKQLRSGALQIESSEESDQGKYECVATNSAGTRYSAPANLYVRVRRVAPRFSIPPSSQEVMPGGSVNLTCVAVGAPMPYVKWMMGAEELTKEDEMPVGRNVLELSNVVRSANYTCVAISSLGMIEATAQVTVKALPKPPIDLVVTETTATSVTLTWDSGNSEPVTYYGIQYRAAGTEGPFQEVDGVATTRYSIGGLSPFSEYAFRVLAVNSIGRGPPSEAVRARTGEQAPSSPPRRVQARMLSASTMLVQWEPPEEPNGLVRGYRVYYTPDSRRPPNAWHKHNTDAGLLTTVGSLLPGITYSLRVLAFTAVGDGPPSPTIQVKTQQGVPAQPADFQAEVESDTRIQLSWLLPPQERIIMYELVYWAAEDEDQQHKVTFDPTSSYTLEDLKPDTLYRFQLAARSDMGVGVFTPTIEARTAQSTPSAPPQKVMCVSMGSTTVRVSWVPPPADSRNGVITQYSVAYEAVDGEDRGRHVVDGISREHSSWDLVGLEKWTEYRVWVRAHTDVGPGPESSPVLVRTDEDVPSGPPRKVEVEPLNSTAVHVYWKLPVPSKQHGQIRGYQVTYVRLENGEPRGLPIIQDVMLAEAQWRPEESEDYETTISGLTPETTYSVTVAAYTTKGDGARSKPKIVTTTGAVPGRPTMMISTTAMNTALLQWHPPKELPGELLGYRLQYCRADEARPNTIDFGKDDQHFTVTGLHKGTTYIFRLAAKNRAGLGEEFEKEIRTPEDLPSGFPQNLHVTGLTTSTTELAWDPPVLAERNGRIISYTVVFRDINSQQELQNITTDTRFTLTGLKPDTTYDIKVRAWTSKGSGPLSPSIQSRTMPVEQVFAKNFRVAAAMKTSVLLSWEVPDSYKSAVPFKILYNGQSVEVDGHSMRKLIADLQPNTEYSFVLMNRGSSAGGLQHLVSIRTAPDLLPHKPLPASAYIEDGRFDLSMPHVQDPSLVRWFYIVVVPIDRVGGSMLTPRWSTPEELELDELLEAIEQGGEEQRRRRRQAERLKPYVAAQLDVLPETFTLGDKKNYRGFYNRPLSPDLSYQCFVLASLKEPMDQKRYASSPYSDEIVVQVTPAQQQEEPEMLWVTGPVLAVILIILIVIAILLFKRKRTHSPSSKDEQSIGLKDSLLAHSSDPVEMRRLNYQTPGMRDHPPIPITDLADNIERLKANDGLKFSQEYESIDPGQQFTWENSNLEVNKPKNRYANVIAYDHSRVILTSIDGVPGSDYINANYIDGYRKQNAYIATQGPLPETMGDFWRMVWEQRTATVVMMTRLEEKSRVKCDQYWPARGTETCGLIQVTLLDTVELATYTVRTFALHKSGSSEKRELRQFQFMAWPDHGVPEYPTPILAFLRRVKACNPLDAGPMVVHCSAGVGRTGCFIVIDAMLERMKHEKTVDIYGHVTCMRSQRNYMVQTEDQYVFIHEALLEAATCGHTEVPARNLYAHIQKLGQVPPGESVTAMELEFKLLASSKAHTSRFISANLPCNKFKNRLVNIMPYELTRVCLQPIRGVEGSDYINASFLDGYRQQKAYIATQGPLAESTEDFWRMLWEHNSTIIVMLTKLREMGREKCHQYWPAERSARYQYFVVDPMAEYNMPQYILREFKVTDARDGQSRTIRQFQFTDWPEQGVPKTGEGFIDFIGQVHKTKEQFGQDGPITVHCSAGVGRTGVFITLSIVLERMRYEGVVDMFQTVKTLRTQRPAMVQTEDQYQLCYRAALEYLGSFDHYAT

For `CCCCCNC(=O)[C@H](Cc1ccc(OCC(N)=O)c(C(=O)O)c1)NC(=O)[C@H](Cc1ccccc1)NC(=O)OC(C)(C)C`, the inhibition in assay [1], in assay [2], in assay [3], in assay [4] and in [5] was 0% in each case.

As for `CCCCCNC(=O)[C@H](Cc1ccc(OCC(=O)O)c(C#CC(=O)O)c1)NC(=O)[C@H](Cc1ccccc1)NC(=O)OC(C)(C)C`, the inhibition in assay [1] came to 16%; in [2], 1%; in assay [3] it was 3%; in assay [4], 1%; in assay [5], 1%.

For the molecule `CCCCCNC(=O)[C@H](Cc1ccc(OCC(=O)O)c(C(=O)OC)c1)NC(=O)[C@H](Cc1ccccc1)NC(=O)OC(C)(C)C`, the inhibition in assay [1] was found to be 4%; in assay [2], 0%; in [3], 2%; in [4], 3%; in assay [5], 0%.

Regarding `CCCCCNC(=O)[C@H](Cc1ccc(OCC(=O)NO)c(C(=O)O)c1)NC(=O)[C@H](Cc1ccccc1)NC(=O)OC(C)(C)C`, the inhibition worked out at 30% in [1]; 1% in [2]; 8% in [3]; 6% in assay [4]; 4% in [5].

In the case of `CCCCCNC(=O)[C@H](Cc1ccc(OCC(=O)O)c(C(=O)NO)c1)NC(=O)[C@H](Cc1ccccc1)NC(=O)OC(C)(C)C`, the inhibition in [1] stood at 54%; in assay [2], 3%; in assay [3], 13%; in assay [4], 5%; in assay [5], 6%.

On to `CCCCCNC(=O)C(Cc1ccc(OCC(=O)O)c(C(C)=O)c1)NC(=O)CCC(=O)O` (stereo unspecified), for which the inhibition was -2% in assay [6], 1% in [7] and 8% in assay [8].

In the case of `CCCCCNC(=O)C(Cc1ccc(OCC#N)c(C(=O)O)c1)NC(=O)CCC(=O)O` (stereo unspecified), the inhibition in [1] was 3%; in [2], 0%; in [5] it was 0%.

Regarding `CCCCCNC(=O)C(Cc1ccc2c(c1)OCCOC2=O)NC(=O)CCC(=O)O` (stereo unspecified), the inhibition in [1] amounted to 1%; in [2] it was 0%; in [5], 0%.

On to `CCCCCNC(=O)C(Cc1ccc(OCC(=O)O)c(C#N)c1)NC(=O)CCC(=O)O` (stereo unspecified), for which the inhibition in [1] amounted to 4%; in assay [2] it was 0%; in [5], 0%.

For the molecule `CCCCCNC(=O)[C@H](Cc1ccc(OCC(=O)O)c(CCC(=O)O)c1)NC(=O)[C@H](Cc1ccccc1)NC(=O)OC(C)(C)C`, the inhibition in assay [1] was 18%; in assay [2] it was 13%; in [3], 4%; in assay [4], 3%; in assay [5], 1%.

`CCCCCNC(=O)C(Cc1ccc(OCC(=O)O)c(C(=O)O)c1)NC(=O)CCC(=O)O` (stereo unspecified): the inhibition constant Ki in assay [9] was determined as 6500 nM. Besides, the inhibition is 0% in [2] and 5% in [5].

`CCCCCNC(=O)[C@H](Cc1ccc(OCc2nn[nH]n2)c(C(=O)O)c1)NC(=O)[C@H](Cc1ccccc1)NC(=O)OC(C)(C)C`: the inhibition turned out to be 17% in assay [1]; 0% in [2]; 3% in [3]; 1% in assay [4]; 5% in assay [5].

`CCCCCNC(=O)[C@H](Cc1ccc(OCC(=O)O)c(-c2nn[nH]n2)c1)NC(=O)[C@H](Cc1ccccc1)NC(=O)OC(C)(C)C`: the inhibition in assay [1] was found to be 97%; in assay [2], 0%; in assay [3] it was 77%; in assay [4], 27%; in assay [5], 1%. Besides, the Uptake in the assay filed under Rattus norvegicus [10] was found to be 99%; in the assay listed under Rattus norvegicus [12], 147%. Also, the affinity in [11] corresponds to a Ki of 2000 nM.

As for `CCCCCNC(=O)[C@H](Cc1ccc(OCC(=O)OC)c(C(=O)O)c1)NC(=O)[C@H](Cc1ccccc1)NC(=O)OC(C)(C)C`, the inhibition in [1] worked out at 25%; in [2] it was 0%; in assay [3], 5%; in assay [4], 3%; in assay [5] it was 0%.

Consider `CCCCCNC(=O)[C@H](Cc1ccc(OCC(=O)O)c(C(=O)O)c1)NC(=O)[C@H](Cc1ccccc1)NC(=O)OC(C)(C)C`, for which the inhibition in assay [1] worked out at 97%; in [2], 0%; in assay [3], 78%; in [4], 30%; in [5], 2%. This molecule also registered an inhibitory constant (Ki) in assay [11] of 2000 nM.

`CCCCCNC(=O)C(Cc1ccc(OCCO)c(C(=O)O)c1)NC(=O)CCC(=O)O` (stereo unspecified): the inhibition in [1] is 4%; in assay [2] it was 0%; in assay [5] it was 0%.

Take `CCCCCNC(=O)[C@H](Cc1ccc(OCC(=O)O)c(-c2cc(O)no2)c1)NC(=O)[C@H](Cc1ccccc1)NC(=O)OC(C)(C)C`: the inhibition in assay [1] worked out at 9%; in assay [2] it was 0%; in [3] it was 1%; in assay [4] it was 1%.
